Kir21 block: inhibitors of mouse Kir2.1 inward-rectifier potassium channel; P35561; HEK293-Kir2.1, FluxOR thallium flux fluorescence; stronger effect = lower value; B-score at 10 µM; actives 0.85% (n = 310,000); AID 1672;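 active = fluorescence ratio B-score at or below minus 3 SD of library scores, with starting-brightness B-score within 2 SD, cut at about -4.2 in these data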;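 also: channel flux triggered by added potassium and thallium sulfate stimulus; B-score of peak minus minimum fluorescence over baseline after thallium stimulus; more negative B-score means stronger Kir2.1 block with less thallium influx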
KCNK9 inh-1: blocks the human KCNK9 two-pore domain potassium channel; Q9NPC2; AID 488922; HEK293 KCNK9, FluxOR thallium flux fluorescence; stronger effect = lower value; B-score at 10 µM; actives 1.2% (n = 310,000);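 active = ratio B-score over 3 SD below the library mean, with starting fluorescence within 5 SD of its mean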;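 also: negative B-score means less thallium flux so channel inhibition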
hERG protect: hERG (human) protection from proarrhythmic block. AID 1511. CHO-hERG, FluxOR thallium flux, dofetilide IC70 present. Q12809. activation (rescue from dofetilide block), less the hit threshold, % at 10 µM. actives 0.51% (n = 310,000);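 active = activation above the mean of controls blocked by dofetilide plus 5 SD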;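 also: thallium influx through hERG after potassium depolarization seen as dye fluorescence rise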
KCNK3 block: human KCNK3 channel inhibition, primary screen | actives 0.84% (n = 340,000) | O14649 | B-score at 10 µM | CHO-KCNK3 thallium flux, FluxOR fluorescence; stronger effect = lower value;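 active = B-score under library mean minus 4 SD, starting fluorescence ratio at most library mean plus 5 SD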;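 also: more negative B-score means stronger inhibition of thallium flux through KCNK3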
Target sequence (O14649 whole entry, looked up): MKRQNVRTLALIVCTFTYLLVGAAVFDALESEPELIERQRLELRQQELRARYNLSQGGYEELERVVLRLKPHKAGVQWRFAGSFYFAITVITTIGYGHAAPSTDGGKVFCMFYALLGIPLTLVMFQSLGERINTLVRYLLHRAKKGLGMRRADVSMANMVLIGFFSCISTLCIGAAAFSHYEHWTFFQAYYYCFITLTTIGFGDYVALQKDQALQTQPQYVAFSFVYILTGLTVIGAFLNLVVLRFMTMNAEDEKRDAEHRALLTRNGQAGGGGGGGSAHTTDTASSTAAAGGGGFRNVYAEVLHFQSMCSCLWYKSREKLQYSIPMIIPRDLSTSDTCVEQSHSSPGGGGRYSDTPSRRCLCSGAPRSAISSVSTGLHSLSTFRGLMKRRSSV
KCNQ1 pot: human KCNQ1 channel potentiation or activation; P51787; CHO-K1 KCNQ1, thallium flux FluxOR fluorescence; stronger effect = higher value; B-score at 10 µM; actives 0.35% (n = 310,000); AID 2648;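 active = fluorescence ratio B-score, a plate-corrected score, at least three library SD, with initial intensity B-score within 5 SD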
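Assay system: stable KCNQ1 CHO-K1 line; medium: assay buffer, equal DMSO in all wells; timing: 90 min dye loading and 20 min compound exposure, both at room temperature; technique: kinetic FluxOR thallium fluorescence, 10-s 1-Hz baseline, 110-s post-stimulus read; read-out basis: B score of baseline-normalized fluorescence ratio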
KCNQ1 block: blocks the human KCNQ1 potassium channel; P51787; CHO-K1 KCNQ1, FluxOR thallium flux fluorescence; stronger effect = higher value; B-score at 10 µM; actives 1.3% (n = 310,000); AID 2642;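 active = compounds whose thallium flux B-score, printed positive for inhibition, exceeds three library SD while starting fluorescence stays within three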;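 also: channel opened by potassium depolarization with thallium stimulus after 20 min compound exposure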
hERG inh: hERG (human) inhibition as Kir2.1 counter-screen. shares compounds with Kir21 block. hERG-expressing cells, thallium flux. inhibition, % at 10 µM. actives 20% (n = 320);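 also: host cells are CHO cells stably expressing hERG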
KCNK9 inh-2: selectivity of Kir2.1 inhibitors: effect on human KCNK9 | shares compounds with Kir21 block | KCNK9-expressing cells, ion flux inhibition | inhibition, % at 10 µM | actives 5% (n = 320) | AID 2329
Kir21 ephys inh: blocks mouse Kir2.1 current in automated electrophysiology; inhibition, % at 25 µM; shares compounds with Kir21 block; Kir2.1 cells, automated patch-clamp current inhibition; AID 463252; actives 71% (n = 320)
An asterisk follows results filed as active; i = inactive; nt = not tested or not shown. Compounds with a hit are over-represented: about 3.7% of the library has one in this group of screens. Unless noted, no rule for the calls is given here.

SMILES | Kir21 block | KCNK9 inh-1 | hERG protect | KCNK3 block | KCNQ1 pot | KCNQ1 block | hERG inh | KCNK9 inh-2 | Kir21 ephys inh
CCCn1nc(C(=O)N2CCc3ccccc32)c2ccccc2c1=O | nt | nt | nt | i | nt | nt | nt | nt | nt
CC(CCc1ccccc1)NC(=O)CC(C)c1ccccc1 (stereo unspecified) | -8* | i | -5 | i | i | i | i | i | 38%*
c1ccc(Cn2c(SCc3nc4ccccc4s3)nnc2-c2ccco2)cc1 | -7* | i | -21 | i | i | i | i | i | 13%*
Cc1ccc(C)c(OCCCNCc2ccccc2)c1 | -9.4* | i | -9 | i | i | i | i | i | 74%*
COC(=O)C1=C(C)N=C2SCCC(=O)N2C1c1ccc(OC(=O)c2ccco2)cc1 (stereo unspecified) | -7.2* | i | -5 | i | i | i | i | i | i
O=c1c(Cc2ccc(Cl)cc2)c(O)ccn1Cc1ccccc1 | -0.71 | i | -7 | i | i | i | nt | nt | nt
CCN1CCN(Cc2c(O)ccc3c(=O)c(-c4ccccc4OC)coc23)CC1 | 1.7 | i | -7 | i | i | i | nt | nt | nt
COc1ccc(Oc2c(-c3ccc(O)cc3O)n[nH]c2C)cc1 | -5.7* | i | -10 | i | i | i | i | i | 0.2%*
C=CCn1c(SCc2cccc(C#N)c2)nnc1-c1ccccc1O | -5.9* | i | -5 | i | i | i | i | i | 24%*
O=C1CN(S(=O)(=O)c2cccc(Cl)c2Cl)c2ccccc2N1 | -5.7* | i | -7 | i | i | i | i | i | i
COC(=O)c1c(NC(C)=O)csc1C | 0.07 | i | -7 | i | i | i | nt | nt | nt
Cc1ccc(C)c(Cn2c3ccccc3c3cnn(CC(=O)NCCCN4CCCCC4)c(=O)c32)c1 | -6.2* | i | -15 | i | i | i | i | i | i
CCOc1ccccc1NC(=O)CN1C(=O)NC(Cc2c[nH]c3ccccc23)C1=O (stereo unspecified) | nt | nt | nt | i | nt | nt | nt | nt | nt
Cc1ccccc1-c1cccc([C@@H]2C[C@H]3[C@H](CON3C)CN2S(=O)(=O)c2ccccc2C)c1 | nt | nt | nt | i | nt | nt | nt | nt | nt
CCn1c(Sc2ccc(N)cc2Cl)nc2ccccc21 | -6.3* | i | -3 | i | i | i | i | i | 21%*
CCN(CC)CCN(C(=O)c1cc2c(ccc3ccccc32)oc1=O)c1nc2cc3c(cc2s1)OCCO3 | 0.72 | i | -11 | i | i | i | nt | nt | nt
Cc1ccc2c(C)c(C(=O)NCc3ccc(S(N)(=O)=O)cc3)oc2c1 | 0.59 | i | -7 | i | i | i | nt | nt | nt
O=C1C(Cc2c[nH]c3ccccc23)NC(=S)N1Cc1ccccc1 (stereo unspecified) | -6.4* | i | -12 | i | i | i | i | i | 12%*
O=C(Nc1nc(-c2ccccc2)cs1)c1ccco1 | -0.1 | i | -12 | i | i | i | nt | nt | nt
CSc1ccc(CN2CCC(Cc3ccccc3)CC2)cc1 | -16* | i | -8 | i | i | i | 67%* | i | 33%*
CC(C)(C)OC(=O)N1CCC[C@H]1c1nnc(SCc2ccc(Cl)cc2Cl)o1 | -3.3 | i | -5 | i | i | i | nt | nt | nt
CCOc1nc(C)cc(C)c1S(=O)(=O)c1cccc(Cl)c1 | -8.2* | i | -3 | i | i | i | i | i | 36%*
NC1=NC(=Nc2ccccc2)c2ccccc21 | -1.2 | i | -6 | i | i | i | nt | nt | nt

Screening data as filed in PubChem BioAssay.
